Laboratory results reported in ChEMBL document CHEMBL3352243, “Ligand-based virtual screening identifies a family of selective cannabinoid receptor 2 agonists” (Bioorg Med Chem, 2015).

Columns and labels:
Cannabinoid receptor 2 [1] = target: T1, Cannabinoid receptor 2 (Homo sapiens, UniProt P34972); test: Agonist activity at human CB2R expressed in CHO cells assessed as reduction in forskolin-induced cAMP accumulation by beta-galactosidase based complementation immunoassay; assay type: functional, cell-based
Method in brief: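 hCB2R CHO-K1 cells plated overnight at 37 °C, 5% CO2; anti-cAMP antibody added, then compound (final 0.2% DMSO) with 20 μM forskolin for 30 min at 37 °C. Lysis/substrate 1 h, then EA detection reagent 3 h at room temperature; luminescence read and normalised to forskolin+solvent wells (100%). EC50 by 4-parameter nonlinear fit of pooled 3–4 independent experiments.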
Target sequence in this assay (P34972 whole entry): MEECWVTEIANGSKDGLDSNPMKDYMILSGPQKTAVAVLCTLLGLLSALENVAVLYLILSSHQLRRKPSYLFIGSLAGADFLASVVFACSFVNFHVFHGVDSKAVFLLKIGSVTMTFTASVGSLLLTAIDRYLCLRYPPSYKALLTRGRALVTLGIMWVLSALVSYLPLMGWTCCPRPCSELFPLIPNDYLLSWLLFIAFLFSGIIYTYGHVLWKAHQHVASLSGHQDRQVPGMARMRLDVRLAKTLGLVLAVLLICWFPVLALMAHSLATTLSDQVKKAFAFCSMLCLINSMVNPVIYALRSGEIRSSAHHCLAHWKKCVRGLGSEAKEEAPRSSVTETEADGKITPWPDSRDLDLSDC

Cannabinoid receptor 1 [2] = target: T2, Cannabinoid receptor 1 (Homo sapiens, UniProt P21554); test: Agonist activity at human CB1R expressed in CHO cells assessed as reduction in forskolin-induced cAMP accumulation by beta-galactosidase based complementation immunoassay; assay type: functional, cell-based
Method in brief: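 CHO-K1 cells expressing hCB1R, 15,000 per well, incubated overnight at 37 °C, 5% CO2, then given anti-cAMP antibody. Compounds were added with 20 μM forskolin (final DMSO 0.2%) for 30 min at 37 °C. Lysis/substrate step 1 h and EA detection 3 h, both at rt in the dark, then luminescence read.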

Cannabinoid receptor 2 [3] = target: T1, Cannabinoid receptor 2; test: Displacement of [3H]WIN-55212-2 from human CB2R expressed in CHO cells; assay type: cell-based
Method in brief: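 Membranes from CHO cells expressing hCB2R incubated with test compound and tritiated WIN-55212 (0.8 nM), 2 h, 37 °C. Non-specific binding defined with 5 μM WIN-55212. Scintillation counting of bound ligand; Ki via Cheng–Prusoff with radioligand Kd; duplicate.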
Target sequence in this assay (P34972 whole entry): as above

Cannabinoid receptor 1 [4] = target: T2, Cannabinoid receptor 1; test: Displacement of [3H]CP55940 from human CB1R expressed in CHO cells; assay type: cell-based
Method in brief: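 Membranes from CHO cells expressing hCB1R incubated with test compound and [3H]CP 55,940 (0.5 nM) for 2 h at 37 °C. Non-specific binding defined with 10 μM WIN-55212. Bound radioligand measured by scintillation counting. Ki from Cheng–Prusoff using radioligand Kd; run in duplicate.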

Liver = test: Half life in mouse liver microsomes in presence of NADPH by LC-MS/MS method; assay type: ADME
Method in brief: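 Mouse liver microsomes incubated with compound at 37 °C with NADPH. Reactions stopped with methanol containing internal standard, centrifuged, supernatant analysed by LC–MS/MS.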

Cannabinoid receptor 2 [5] = target: T1, Cannabinoid receptor 2; test: Agonist activity at human CB2R expressed in CHO cells assessed as reduction in forskolin-induced cAMP accumulation at 3 uM by beta-galactosidase based complementation immunoassay; assay type: functional, cell-based; set-up: reference not given here
Method in brief: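 CHO-K1 cells expressing hCB2R, 15,000 per well, incubated overnight at 37 °C, 5% CO2, then anti-cAMP antibody added. Test agent at single concentration with 20 μM forskolin (0.2% DMSO final), 30 min at 37 °C. Lysis/substrate 1 h, then EA reagent 3 h, both at rt in the dark; luminescence read and expressed as % of forskolin+solvent control wells.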
Target sequence in this assay (P34972 whole entry): as above

Cannabinoid receptor 2 [6] = target: T1, Cannabinoid receptor 2; test: Agonist activity at human CB2R expressed in CHO cells assessed as reduction in forskolin-induced cAMP accumulation at 1 uM by beta-galactosidase based complementation immunoassay; set-up: reference not given here
Target sequence in this assay (P34972 whole entry, looked up): as the sequence (P34972 whole entry) above

T2 sequence (P21554 whole entry): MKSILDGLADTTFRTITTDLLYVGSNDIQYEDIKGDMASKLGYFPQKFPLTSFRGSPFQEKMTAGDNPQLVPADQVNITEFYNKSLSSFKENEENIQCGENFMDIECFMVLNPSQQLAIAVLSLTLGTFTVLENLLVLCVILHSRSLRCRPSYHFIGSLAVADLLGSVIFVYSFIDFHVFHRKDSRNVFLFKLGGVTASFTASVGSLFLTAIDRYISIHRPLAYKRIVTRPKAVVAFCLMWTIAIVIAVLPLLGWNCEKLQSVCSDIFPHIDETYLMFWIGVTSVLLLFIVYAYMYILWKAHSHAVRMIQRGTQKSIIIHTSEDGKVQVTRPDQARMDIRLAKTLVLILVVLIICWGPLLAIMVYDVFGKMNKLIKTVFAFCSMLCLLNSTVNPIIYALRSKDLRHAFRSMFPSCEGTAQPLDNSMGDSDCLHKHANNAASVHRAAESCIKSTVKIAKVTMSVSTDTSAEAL

Clc1ccccc1CSc1nnc2c(n1)[nH]c1ccccc12
EC50 (Cannabinoid receptor 2 [1]): > 3 µM

N#Cc1ccccc1CSc1nnc2c(n1)[nH]c1cccc(Br)c12
EC50 (Cannabinoid receptor 2 [1]): 0.039 µM
EC50 (Cannabinoid receptor 1 [2]): 20 µM
Ki (Cannabinoid receptor 2 [3]): 0.0225 µM
Ki (Cannabinoid receptor 1 [4]): 3.2 µM
t1/2 (Liver): 5 min

N#Cc1ccccc1CSc1nnc2c(n1)[nH]c1cccc(C3CC3)c12
EC50 (Cannabinoid receptor 2 [1]): 0.231 µM

Cc1ccccc1-c1cccc2[nH]c3nc(SCc4ccccc4C#N)nnc3c12
EC50 (Cannabinoid receptor 2 [1]): 4.3 µM

Cn1c2ccccc2c2nnc(SCc3ccccc3C#N)nc21
EC50 (Cannabinoid receptor 2 [1]): > 3 µM

N#Cc1ccccc1CSc1nnc2c(n1)[nH]c1c(Br)cccc12
EC50 (Cannabinoid receptor 2 [1]): > 3 µM

O=C(O)c1ccccc1CSc1nnc2c(n1)[nH]c1ccccc12
EC50 (Cannabinoid receptor 2 [1]): 2.19 µM

N#Cc1ccccc1CSc1nnc2c(n1)[nH]c1ccc(Br)cc12
EC50 (Cannabinoid receptor 2 [1]): > 3 µM

N#Cc1ccccc1CSc1nnc2c3ccccc3n(C(=O)OCc3ccccc3)c2n1
EC50 (Cannabinoid receptor 2 [1]): > 3 µM

N#Cc1ccccc1CSc1nnc2c3ccccc3n(C(=O)c3ccc(F)cc3)c2n1
EC50 (Cannabinoid receptor 2 [1]): 0.057 µM

O=C(c1ccccc1)n1c2ccccc2c2nnc(SCc3ccccc3[N+](=O)[O-])nc21
EC50 (Cannabinoid receptor 2 [1]): 0.075 µM
Ki (Cannabinoid receptor 2 [3]): 0.235 µM
Ki (Cannabinoid receptor 1 [4]): > 60 µM

CCCCn1c2ccccc2c2nnc(SCc3ccccc3C#N)nc21
EC50 (Cannabinoid receptor 2 [1]): 0.106 µM
t1/2 (Liver): < 5 min

CCCCCCSC1=C(C#N)C(c2cccc(Cl)c2)NC(=O)N1 (configuration not stated)
Activity (Cannabinoid receptor 2 [5]): 117%
Activity (Cannabinoid receptor 2 [6]): 105%

CCCCSc1nnc2c(n1)OC(CC)Nc1ccccc1-2 (configuration not stated)
Activity (Cannabinoid receptor 2 [5]): 44.3%
Activity (Cannabinoid receptor 2 [6]): 47.8%

FC(F)(F)Oc1ccccc1CSc1nnc2c(n1)[nH]c1ccccc12
EC50 (Cannabinoid receptor 2 [1]): > 3 µM

CC(=O)n1c2ccccc2c2nnc(SCc3ccccc3C#N)nc21
EC50 (Cannabinoid receptor 2 [1]): > 3 µM

COc1ccc(C(=O)n2c3ccccc3c3nnc(SCc4ccccc4C#N)nc32)cc1OC
EC50 (Cannabinoid receptor 2 [1]): 0.16 µM

N#Cc1ccccc1CSc1nnc2c3ccccc3n(C(=O)C3CC3)c2n1
EC50 (Cannabinoid receptor 2 [1]): 0.181 µM
t1/2 (Liver): < 5 min

CCCCSc1nnc(-c2ccccc2N)c(O)n1
Activity (Cannabinoid receptor 2 [5]): 61.6%
Activity (Cannabinoid receptor 2 [6]): 93.5%

CCCCCSc1nnc2c(n1)[nH]c1ccccc12
Activity (Cannabinoid receptor 2 [5]): 73.1%
Activity (Cannabinoid receptor 2 [6]): 86.2%

Cc1ccc(-c2cccc3[nH]c4nc(SCc5ccccc5C#N)nnc4c23)cc1
EC50 (Cannabinoid receptor 2 [1]): > 3 µM

N#Cc1ccccc1CSc1nnc2c3ccccc3n(S(=O)(=O)c3ccccc3)c2n1
EC50 (Cannabinoid receptor 2 [1]): 0.076 µM
t1/2 (Liver): < 5 min

N#Cc1ccccc1CSc1nnc2c(n1)[nH]c1cc(Br)ccc12
EC50 (Cannabinoid receptor 2 [1]): > 3 µM

CCn1c2ccccc2c2nnc(SCc3ccccc3C#N)nc21
EC50 (Cannabinoid receptor 2 [1]): 0.674 µM

N#Cc1ccccc1CSc1nnc2c3ccccc3n(Cc3ccccc3[N+](=O)[O-])c2n1
EC50 (Cannabinoid receptor 2 [1]): 0.053 µM
EC50 (Cannabinoid receptor 1 [2]): > 30 µM
Ki (Cannabinoid receptor 2 [3]): 0.29 µM
Ki (Cannabinoid receptor 1 [4]): > 60 µM

N#Cc1ccccc1CSc1nnc2c3ccccc3n(C(=O)c3ccco3)c2n1
EC50 (Cannabinoid receptor 2 [1]): 0.046 µM
Ki (Cannabinoid receptor 2 [3]): 0.49 µM
Ki (Cannabinoid receptor 1 [4]): > 10 µM

CCCCCCSc1nnc2c(n1)[nH]c1ccccc12
Activity (Cannabinoid receptor 2 [5]): 76%
Activity (Cannabinoid receptor 2 [6]): 102%

Fc1ccccc1CSc1nnc2c(n1)[nH]c1ccccc12
EC50 (Cannabinoid receptor 2 [1]): > 3 µM

O=[N+]([O-])c1ccc(CSc2nnc3c(n2)[nH]c2ccccc23)cc1
EC50 (Cannabinoid receptor 2 [1]): 0.617 µM

C=CCn1c(SCCCC)nc2sc3c(c2c1=O)CC(C)(C)OC3
Activity (Cannabinoid receptor 2 [5]): 36.7%
Activity (Cannabinoid receptor 2 [6]): 76.3%

CC(C)CCSc1nc(N)c2c3c(sc2n1)COC(C)(C)C3
Activity (Cannabinoid receptor 2 [5]): 85.3%
Activity (Cannabinoid receptor 2 [6]): 76.7%

FC(F)(F)c1ccccc1CSc1nnc2c(n1)[nH]c1ccccc12
EC50 (Cannabinoid receptor 2 [1]): > 3 µM

c1ccc(CSc2nnc3c(n2)[nH]c2ccccc23)cc1
EC50 (Cannabinoid receptor 2 [1]): 10 µM
EC50 (Cannabinoid receptor 1 [2]): > 30 µM

CN(C)c1ccc(C(=O)n2c3ccccc3c3nnc(SCc4ccccc4C#N)nc32)cc1
EC50 (Cannabinoid receptor 2 [1]): > 3 µM

O=[N+]([O-])c1ccccc1CSc1nnc2c(n1)[nH]c1cccc(Br)c12
EC50 (Cannabinoid receptor 2 [1]): 0.037 µM

Fc1cccc(F)c1CSc1nnc2c(n1)[nH]c1ccccc12
EC50 (Cannabinoid receptor 2 [1]): > 3 µM

N#Cc1ccccc1C[S+]([O-])c1nnc2c(n1)[nH]c1ccccc12 (configuration not stated)
EC50 (Cannabinoid receptor 2 [1]): 3.55 µM

CCCCCCSC1=C(C#N)C(c2ccc(F)cc2)NC(=O)N1 (configuration not stated)
Activity (Cannabinoid receptor 2 [5]): 114%
Activity (Cannabinoid receptor 2 [6]): 121%

CCCCCCCC1C(=O)NC(=S)N(c2ccccc2)C1=O (configuration not stated)
Activity (Cannabinoid receptor 2 [5]): 98.1%
Activity (Cannabinoid receptor 2 [6]): 111%

CCCCCSc1nnc2c3ccccc3n(C)c2n1
Activity (Cannabinoid receptor 2 [5]): 110%
Activity (Cannabinoid receptor 2 [6]): 129%

N#Cc1ccccc1CSc1nnc2c3ccccc3n(CC3CC3)c2n1
EC50 (Cannabinoid receptor 2 [1]): 0.144 µM
t1/2 (Liver): < 5 min

Cc1ccc(S(=O)(=O)n2c3ccccc3c3nnc(SCc4ccccc4C#N)nc32)cc1
EC50 (Cannabinoid receptor 2 [1]): > 3 µM

Fc1ccc(CSc2nnc3c(n2)[nH]c2ccccc23)cc1
EC50 (Cannabinoid receptor 2 [1]): > 3 µM

N#Cc1ccccc1CSc1nnc2c3ccccc3n(CC3CCCCC3)c2n1
EC50 (Cannabinoid receptor 2 [1]): 0.27 µM
t1/2 (Liver): < 5 min

N#Cc1ccccc1CSc1nnc2c3ccccc3n(C(=O)C3CCCC3)c2n1
EC50 (Cannabinoid receptor 2 [1]): 0.049 µM
Ki (Cannabinoid receptor 2 [3]): 0.32 µM
Ki (Cannabinoid receptor 1 [4]): > 60 µM

N#Cc1ccccc1CSc1nnc2c3ccccc3n(C(=O)c3ccc(F)cc3C(F)(F)F)c2n1
EC50 (Cannabinoid receptor 2 [1]): > 3 µM

c1ccc2c(c1)[nH]c1nc(SCC3CCCCC3)nnc12
EC50 (Cannabinoid receptor 2 [1]): > 3 µM

CCCCCCSC1=C(C#N)C(c2cccc([N+](=O)[O-])c2)NC(=O)N1 (configuration not stated)
Activity (Cannabinoid receptor 2 [5]): 39.9%
Activity (Cannabinoid receptor 2 [6]): 63.2%

CCCCCCSC1=C(C#N)C(c2ccccc2Cl)NC(=O)N1 (configuration not stated)
Activity (Cannabinoid receptor 2 [5]): 119%
Activity (Cannabinoid receptor 2 [6]): 98.2%

N#Cc1ccccc1CSc1nnc2c(n1)[nH]c1cccc(-c3ccsc3)c12
EC50 (Cannabinoid receptor 2 [1]): 1.76 µM

CCOC(=O)c1ccccc1CSc1nnc2c(n1)[nH]c1ccccc12
EC50 (Cannabinoid receptor 2 [1]): > 3 µM

CCC1(C)Cc2c(sc3nc(SCCC(C)C)nc(N)c23)CO1 (configuration not stated)
Activity (Cannabinoid receptor 2 [5]): 98.4%
Activity (Cannabinoid receptor 2 [6]): 111%

N#Cc1cccc(CSc2nnc3c(n2)[nH]c2ccccc23)c1
EC50 (Cannabinoid receptor 2 [1]): 6.45 µM
EC50 (Cannabinoid receptor 1 [2]): > 30 µM

N#Cc1ccccc1CSc1nnc2c3ccccc3n(C(=O)C3CCCCC3)c2n1
EC50 (Cannabinoid receptor 2 [1]): 0.032 µM
Ki (Cannabinoid receptor 2 [3]): 0.03 µM
Ki (Cannabinoid receptor 1 [4]): > 60 µM

N#Cc1ccccc1CSc1nnc2c3ccccc3n(C(=O)c3ccc(OC(F)(F)F)cc3)c2n1
EC50 (Cannabinoid receptor 2 [1]): 0.073 µM
Ki (Cannabinoid receptor 2 [3]): 0.38 µM
Ki (Cannabinoid receptor 1 [4]): > 60 µM

N#Cc1ccccc1CSc1nnc2c3ccccc3n(Cc3ccccc3)c2n1
EC50 (Cannabinoid receptor 2 [1]): 0.214 µM
EC50 (Cannabinoid receptor 1 [2]): 1.55 µM
Ki (Cannabinoid receptor 2 [3]): 0.011 µM
Ki (Cannabinoid receptor 1 [4]): 0.061 µM
t1/2 (Liver): < 5 min

Fc1ccccc1CSc1nnc2c3ccccc3n(Cc3ccccc3)c2n1
EC50 (Cannabinoid receptor 2 [1]): 0.85 µM
Ki (Cannabinoid receptor 2 [3]): 0.215 µM
Ki (Cannabinoid receptor 1 [4]): 0.275 µM

Clc1cccc(CSc2nnc3c(n2)[nH]c2ccccc23)c1
EC50 (Cannabinoid receptor 2 [1]): > 3 µM

CCCCCCSC1=C(C#N)C(c2ccc(Cl)cc2)NC(=O)N1 (configuration not stated)
Activity (Cannabinoid receptor 2 [5]): 138%
Activity (Cannabinoid receptor 2 [6]): 108%

CSc1nnc2c(n1)[nH]c1ccccc12
EC50 (Cannabinoid receptor 2 [1]): > 3 µM

N#Cc1ccccc1CSc1nnc2c3ccccc3n(C(=O)c3cccc(C(F)(F)F)c3)c2n1
EC50 (Cannabinoid receptor 2 [1]): 0.027 µM

Clc1ccc(CSc2nnc3c(n2)[nH]c2ccccc23)cc1
EC50 (Cannabinoid receptor 2 [1]): > 3 µM

N#Cc1ccccc1CSc1nnc2c3ccccc3n(S(=O)(=O)c3ccccc3[N+](=O)[O-])c2n1
EC50 (Cannabinoid receptor 2 [1]): > 3 µM
